Laboratory results: ChEMBL document CHEMBL1155297, “Synthesis, antimicrobial and antioxidant activities of substituted pyrazoles, isoxazoles, pyrimidine and thioxopyrimidine derivatives” (2009)

Tests used:
Assay type in all cases: functional
Bacillus subtilis [1] = experiment: Antibacterial activity against Bacillus subtilis NCIM 2063 at 200 ug/disk after 24 hrs by agar disk diffusion method; details: NCIM 2063, 24 h, read-out: IZ
Summary of the method: (§1)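 Agar disc diffusion on nutrient agar plates pre-inoculated with each bacterium. Sterile 6 mm filter-paper discs were moistened with compound in DMSO at the stated per-disc amount. Plates were incubated at 37 °C, and the growth-inhibition zone diameter was read after 24 h. Each determination was run in triplicate, and the mean of three independent readings is reported.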

Klebsiella pneumoniae [2] = experiment: Antibacterial activity against Klebsiella pneumoniae NCIM 2957 at 200 ug/disk after 24 hrs by agar disk diffusion method; details: NCIM 2957, 24 h, read-out: IZ; summary of the method: as §1
Fusarium solani [3] = experiment: Antifungal activity against Fusarium solani NCIM 1330 at 100 ug/disk after 48 hrs by agar disk diffusion method; details: NCIM 1330, 48 h, read-out: IZ
Summary of the method: (§2)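 Fungal disc diffusion on nutrient agar plates pre-inoculated with each fungus. 6 mm sterile paper discs carried the compound in DMSO at the stated amount per disc. Plates were held at 37 °C, and inhibition-zone diameter was measured after 48 h. Values are the mean of three independent triplicate readings.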

Proteus vulgaris [4] = experiment: Antibacterial activity against Proteus vulgaris NCIM 2027 at 100 ug/disk after 24 hrs by agar disk diffusion method; details: NCIM 2027, 24 h, read-out: IZ; summary of the method: as §1
Fusarium solani [5] = experiment: Antifungal activity against Fusarium solani NCIM 1330 at 200 ug/disk after 48 hrs by agar disk diffusion method; details: NCIM 1330, 48 h, read-out: IZ; summary of the method: as §2
Aspergillus niger [6] = experiment: Antifungal activity against Aspergillus niger NCIM 596 at 200 ug/disk after 48 hrs by agar disk diffusion method; details: NCIM 596, 48 h, read-out: IZ; summary of the method: as §2
Curvularia lunata [7] = experiment: Antifungal activity against Curvularia lunata NCIM 716 at 100 ug/disk after 48 hrs by agar disk diffusion method; details: NCIM 716, 48 h, read-out: IZ; summary of the method: as §2
Aspergillus niger [8] = experiment: Antifungal activity against Aspergillus niger NCIM 596 at 100 ug/disk after 48 hrs by agar disk diffusion method; details: NCIM 596, 48 h, read-out: IZ; summary of the method: as §2
Bacillus subtilis [9] = experiment: Antibacterial activity against Bacillus subtilis NCIM 2063 at 100 ug/disk after 24 hrs by agar disk diffusion method; details: NCIM 2063, 24 h, read-out: IZ; summary of the method: as §1
[10] = Antioxidant activity assessed as nitric oxide production at 100 uM after 120 mins by Griess reagent method
Summary of the method: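 Nitric oxide assay with Griess read-out. At intervals, 0.5 ml of incubation solution was mixed with 0.5 ml Griess reagent (1% sulfanilamide, 0.1% N-naphthylethylenediamine dihydrochloride, 2% o-phosphoric acid in water). The control received an equal amount of solvent and was handled identically.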

Proteus vulgaris [11] = experiment: Antibacterial activity against Proteus vulgaris NCIM 2027 at 200 ug/disk after 24 hrs by agar disk diffusion method; details: NCIM 2027, 24 h, read-out: IZ; summary of the method: as §1
Klebsiella pneumoniae [12] = experiment: Antibacterial activity against Klebsiella pneumoniae NCIM 2957 at 100 ug/disk after 24 hrs by agar disk diffusion method; details: NCIM 2957, 24 h, read-out: IZ; summary of the method: as §1
[13] = system: Radical scavenging activity; experiment: Antioxidant activity assessed as DPPH free radical scavenging activity at 100 uM after 20 mins
Summary of the method: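 DPPH scavenging: compound solutions were added to DPPH in dioxane/ethanol and kept at ambient temperature for 20 min. Absorbance was read at 517 nm. The test–control difference was expressed as percent DPPH radical scavenging.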

Staphylococcus aureus [14] = experiment: Antibacterial activity against Staphylococcus aureus NCIM 5021 at 100 ug/disk after 24 hrs by agar disk diffusion method; details: NCIM 5021, 24 h, read-out: IZ; summary of the method: as §1
Curvularia lunata [15] = experiment: Antifungal activity against Curvularia lunata NCIM 716 at 200 ug/disk after 48 hrs by agar disk diffusion method; details: NCIM 716, 48 h, read-out: IZ; summary of the method: as §2
Staphylococcus aureus [16] = experiment: Antibacterial activity against Staphylococcus aureus NCIM 5021 at 200 ug/disk after 24 hrs by agar disk diffusion method; details: NCIM 5021, 24 h, read-out: IZ; summary of the method: as §1

SMILES | zone of inhibition at 200 µg/disc (Bacillus subtilis [1]) | zone of inhibition at 200 µg/disc (Klebsiella pneumoniae [2]) | zone of inhibition at 100 µg/disc (Fusarium solani [3]) | zone of inhibition at 100 µg/disc (Proteus vulgaris [4]) | zone of inhibition at 200 µg/disc (Fusarium solani [5]) | zone of inhibition at 200 µg/disc (Aspergillus niger [6]) | zone of inhibition at 100 µg/disc (Curvularia lunata [7]) | zone of inhibition at 100 µg/disc (Aspergillus niger [8]) | zone of inhibition at 100 µg/disc (Bacillus subtilis [9]) | inhibition [10] | zone of inhibition at 200 µg/disc (Proteus vulgaris [11]) | zone of inhibition at 100 µg/disc (Klebsiella pneumoniae [12]) | inhibition [13] | zone of inhibition at 100 µg/disc (Staphylococcus aureus [14]) | zone of inhibition at 200 µg/disc (Curvularia lunata [15]) | zone of inhibition at 200 µg/disc (Staphylococcus aureus [16])
NC1=NC(=O)N=C(N)C1C(CS(=O)(=O)c1ccccc1)S(=O)(=O)c1ccccc1 (centres undefined) | 19 mm | 18 mm | 14 mm | 14 mm | 19 mm | 18 mm | 18 mm | 15 mm | 16 mm | 29.7% | 16 mm | 16 mm | 28.8% | 18 mm | 21 mm | 20 mm
Cc1ccc(S(=O)(=O)CC(C2C(N)=NN=C2N)S(=O)(=O)c2ccc(C)cc2)cc1 (centres undefined) | 28 mm | 26 mm | 30 mm | 22 mm | 35 mm | 31 mm | 31 mm | 28 mm | 26 mm | 60.5% | 25 mm | 23 mm | 59.4% | 27 mm | 33 mm | 29 mm
CN1C(=N)C(C(CC(=O)c2ccccc2)C(=O)c2ccccc2)C(=N)N(C)C1=O (centres undefined) | 11 mm | 9 mm | 11 mm | 6 mm | 13 mm | 16 mm | 13 mm | 12 mm | 9 mm | 22.6% | 8 mm | 7 mm | 23.8% | 10 mm | 15 mm | 13 mm
CN1C(=N)C(C(CC(=O)c2ccc(Cl)cc2)C(=O)c2ccc(Cl)cc2)C(=N)N(C)C1=O (centres undefined) | 13 mm | 10 mm | 14 mm | 9 mm | 16 mm | 13 mm | 13 mm | 11 mm | 11 mm | 28.2% | 11 mm | 9 mm | 29.9% | 12 mm | 15 mm | 14 mm
Cc1ccc(S(=O)(=O)CC(C2C(=N)N(C)C(=O)N(C)C2=N)S(=O)(=O)c2ccc(C)cc2)cc1 (centres undefined) | 14 mm | 11 mm | 11 mm | 8 mm | 14 mm | 13 mm | 13 mm | 10 mm | 12 mm | 24.6% | 10 mm | 9 mm | 24.8% | 11 mm | 16 mm | 13 mm
Cc1ccc(C(=O)CC(C(=O)c2ccc(C)cc2)C2C(N)=NC(=O)N=C2N)cc1 (centres undefined) | 12 mm | 12 mm | 14 mm | 13 mm | 18 mm | 15 mm | 15 mm | 13 mm | 11 mm | 27.2% | 14 mm | 10 mm | 28.6% | 12 mm | 17 mm | 15 mm
NC1=NC(=S)N=C(N)C1C(CC(=O)c1ccccc1)C(=O)c1ccccc1 (centres undefined) | 24 mm | 21 mm | 16 mm | 17 mm | 20 mm | 19 mm | 19 mm | 14 mm | 23 mm | 35.7% | 19 mm | 19 mm | 37.8% | 22 mm | 22 mm | 24 mm
Cc1ccc(C(=O)CC(C(=O)c2ccc(C)cc2)C2C(N)=NN=C2N)cc1 (centres undefined) | 29 mm | 27 mm | 32 mm | 24 mm | 35 mm | 31 mm | 31 mm | 30 mm | 27 mm | 68.2% | 26 mm | 25 mm | 66.5% | 25 mm | 33 mm | 28 mm
CN1C(=N)C(C(CS(=O)(=O)c2ccccc2)S(=O)(=O)c2ccccc2)C(=N)N(C)C1=O (centres undefined) | 16 mm | 12 mm | 13 mm | 10 mm | 16 mm | 16 mm | 16 mm | 14 mm | 14 mm | 26.9% | 12 mm | 9 mm | 27.7% | 13 mm | 20 mm | 15 mm
